TRPC4 PAM – TRPC4 (mouse) allosteric potentiation | HEK293 TRPC4beta/mu-opioid, DAMGO EC20, Fluo-4 Ca2+ flux; stronger effect = higher value | B-score at 10 µM | 0.42% of 310,000 active;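 active means B-score of calcium response area above 5 SD of library B-scores, with initial fluorescence ratio within 5 SD of library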
Kir21 block – inhibitors of mouse Kir2.1 inward-rectifier potassium channel. HEK293-Kir2.1, FluxOR thallium flux fluorescence; stronger effect = lower value. B-score at 10 µM. 0.85% of 310,000 active. AID 1672;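 active means fluorescence ratio B-score at or below minus 3 SD of library scores, with starting-brightness B-score within 2 SD, cut at about -4.2 in these data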;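 further: channel flux triggered by added potassium and thallium sulfate stimulus; B-score of peak minus minimum fluorescence over baseline after thallium stimulus; more negative B-score means stronger Kir2.1 block with less thallium influx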
TRPC6 act – activators of mouse TRPC6 channel; Q61143; HEK293-TRPC6 membrane potential dye fluorescence; stronger effect = higher value; B-score at 10 µM; 0.13% of 310,000 active; AID 2550;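 active means B-score of the integrated fluorescence ratio above library mean plus 3 SD, and starting fluorescence ratio within library mean plus 5 SD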;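 further: higher score means more depolarization so channel activation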
Target sequence (Q61143 whole entry, looked up): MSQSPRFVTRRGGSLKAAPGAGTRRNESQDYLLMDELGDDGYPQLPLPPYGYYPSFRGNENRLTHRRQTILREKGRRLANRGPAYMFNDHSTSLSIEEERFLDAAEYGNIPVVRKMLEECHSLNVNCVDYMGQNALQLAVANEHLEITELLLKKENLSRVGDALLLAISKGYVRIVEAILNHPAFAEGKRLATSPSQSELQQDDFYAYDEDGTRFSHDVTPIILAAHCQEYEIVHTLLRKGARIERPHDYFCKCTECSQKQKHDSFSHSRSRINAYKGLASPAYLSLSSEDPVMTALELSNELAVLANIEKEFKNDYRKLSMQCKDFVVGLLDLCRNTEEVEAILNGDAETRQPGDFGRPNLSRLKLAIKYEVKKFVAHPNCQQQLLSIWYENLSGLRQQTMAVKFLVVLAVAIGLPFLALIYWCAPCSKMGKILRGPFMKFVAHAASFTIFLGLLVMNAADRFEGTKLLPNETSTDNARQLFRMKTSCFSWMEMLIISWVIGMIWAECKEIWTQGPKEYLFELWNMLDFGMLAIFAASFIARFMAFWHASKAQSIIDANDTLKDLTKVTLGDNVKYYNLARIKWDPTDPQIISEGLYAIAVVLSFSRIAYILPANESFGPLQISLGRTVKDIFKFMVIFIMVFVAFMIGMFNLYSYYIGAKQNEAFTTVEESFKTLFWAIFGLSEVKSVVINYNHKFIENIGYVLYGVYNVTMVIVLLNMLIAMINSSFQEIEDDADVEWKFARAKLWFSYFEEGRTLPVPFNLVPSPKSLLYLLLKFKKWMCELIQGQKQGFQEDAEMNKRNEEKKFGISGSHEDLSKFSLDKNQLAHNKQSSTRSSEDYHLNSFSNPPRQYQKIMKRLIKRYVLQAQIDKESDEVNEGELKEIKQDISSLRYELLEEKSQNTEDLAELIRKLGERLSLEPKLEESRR
TRPC4 agonist – TRPC4 (mouse) channel activation. 0.49% of 310,000 active. Q9QUQ5. HEK293 TRPC4beta/mu-opioid, Fluo4 calcium fluorescence; stronger effect = higher value. B-score at 10 µM. AID 2237;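 active means B-score above 5 SD of library B-scores, and initial fluorescence ratio not above library mean plus 5 SD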;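 further: positive B-score marks a calcium rise read as TRPC4 activation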
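Assay system: HEK293 stable line with TRPC4beta plus mu-opioid receptor. Times: dye 45 min RT, read 110 s. Measured by: kinetic Fluo4 calcium fluorescence. Measure: B score of integrated ratio. Controls: assay buffer as low control, maximal DAMGO as high control.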
TRPC6 inh – inhibitors of mouse TRPC6 channel | Q61143 | HEK293-TRPC6, membrane potential dye, ACh-evoked depolarization; stronger effect = lower value | B-score at 10 µM | 1.1% of 310,000 active | AID 2553;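 active means B-score under library mean minus 3 SD, initial fluorescence not abnormally high, positive integrated signal ratio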;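 further: B-score derived from integrated fluorescence ratio over the kinetic read; more negative B-score means stronger inhibition of depolarization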
TRPC4 block – TRPC4 (mouse) channel inhibition | Q9QUQ5 | HEK293 TRPC4beta/mu-opioid, DAMGO-evoked Fluo4 calcium flux; stronger effect = lower value | B-score at 10 µM | 0.39% of 300,000 active;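 active means B-score over 3 SD under the library average, no early fluorescence shift, positive overall ratio signal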
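Assay system: HEK293 cells with stable TRPC4beta plus mu-opioid receptor expression. Dosing: single dose. Measured by: Fluo4 Ca2+ flux fluorescence. Also added: DAMGO in two steps, submaximal then maximal. Read-out: B score from integrated Fluo4 fluorescence ratio.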
Each line names hits and unclear results; the compound was inactive in the other large screens. Shown are actives, neighbours in structure and some others; about 2.9% of the full set was active somewhere.

CSc1cccc(CNC(=O)C2CCC(=O)N(CC3CCCCC3)C2)c1 (stereo unspecified)	none
COc1ccc(C(=O)N(C)Cc2ccccn2)cc1OC1CCN(C(C)C)CC1	none
OCC1(CC2CCCCO2)CCN(Cc2nc3ccccc3[nH]2)CC1 (stereo unspecified)	TRPC4 agonist 110, TRPC4 block -8
CN(Cc1cn(Cc2ccccc2)nc1-c1ccc2c(c1)OCO2)Cc1nccn1C	none
O=S(=O)(Nc1ccc(F)cc1)c1ccc(NS(=O)(=O)c2cccs2)cc1	TRPC4 PAM 11
CCSC1=N/C(=C\c2ccc(OC)cc2)C(=O)N1	TRPC4 PAM 86
Cn1c(-c2cccc3ccccc23)n[nH]c1=S	TRPC4 agonist 102
CC(C)(C)C(=O)N1CCN(c2ccc([N+](=O)[O-])cc2-n2cccc2)CC1	TRPC4 PAM 16
Cc1ccc(/C=C(\NC(=O)c2ccccc2)C(=O)N2CCCC2C(=O)O)cc1 (stereo unspecified)	none
CC1(C)C(=O)CC[C@]2(C)C3C(=O)C=C4[C@H]5C[C@@](C)(C(=O)O)CC[C@]5(C)CC[C@]4(C)[C@]3(C)CC[C@@H]12 (stereo partly specified)	none
CN(C)CCN(C(=O)c1cccc2ccccc12)c1nc2cc3c(cc2s1)OCO3	TRPC4 agonist 73
Nc1c2c(nc3c1CCCC3)CCCC2 (tested in a mixture with another compound)	TRPC4 block -6
CC(=O)c1ccc(N2CCN(C(=O)Nc3cccc(F)c3)CC2)cc1	none
CCN(CC)CCNC(=O)c1cc2c(-c3ccc(Cl)cc3)nn(C)c2s1	none
O=C(Nc1cccc(C(F)(F)F)c1)c1cccc(NS(=O)(=O)c2ccc(O)c(C(=O)O)c2)c1	TRPC4 PAM 22
CCn1c(N2CCN(C(=O)/C=C/c3ccccc3)CC2)nc2ccccc21	TRPC4 agonist 94
Cn1cc(CN2C[C@]3(C)C[C@H]2CC(C)(C)C3)c(-c2ccc3c(c2)OCCO3)n1	none
c1ccc(N2CCN(c3nc(NCc4ccco4)c4ccccc4n3)CC2)cc1	none
COc1ccccc1C1/C(=C(\O)c2ccc3c(c2)OCCO3)C(=O)C(=O)N1Cc1cccnc1 (stereo unspecified)	TRPC4 block -6
CCOC(=O)c1c(CSc2ccsc2)n(C)c2cc(Br)c(O)c(CN(C)C)c12	Kir21 block -7.1
Cc1cc(C(=O)Nc2c[nH]c(=O)[nH]c2=O)ccc1[N+](=O)[O-]	none
CC1(C)C([N+](=O)[O-])C(c2ccc(Cl)cc2)NC(c2ccc(Cl)cc2)C1[N+](=O)[O-] (stereo unspecified)	none
Cc1cc(C)c(NC(=O)c2ccc(CN3CCc4ccccc4C3)cc2)c(C)c1	none
COc1ccc(C2C(C(C)=O)=C(O)C(=O)N2c2ccc(Br)cc2)cc1 (stereo unspecified)	TRPC4 block -5
c1ccc(-c2c(-c3ccccc3)n(Cc3ccco3)c3ncnc(NCCCn4ccnc4)c23)cc1	none
CCC(C)(C)NC(=O)CSc1nc(Cc2ccccc2)nc2ccccc12	none
Cc1ncsc1CCOC(=O)C12CC3CC(CC(C3)C1)C2	TRPC4 block -7
Cc1cc(C)c2c(n1)SCC(=O)N2CC(=O)Nc1ccc(Br)c(C)c1	none
CC(C)(C)C(=O)Nc1sc(-c2ccccc2)cc1C(=O)O	none
CC1CCN(CCCNS(=O)(=O)c2cc(Br)cc3c2N(C(=O)C2CC2)CC3)CC1	TRPC4 agonist 105
CCn1c(CNc2ccc(Cl)cc2)nnc1SCc1ccc(Cl)cc1	Kir21 block -5
O=C(NCc1ccccc1)C1=C[C@@H](c2coc3ccccc3c2=O)C[C@@H](OCc2ccc(CO)cc2)O1	none
O=C1CS/C(=N/N=C/c2ccco2)N1Cc1ccc(F)cc1	none
CCc1cc(/C(Cc2csc(C)n2)=N/O)c(O)cc1O	Kir21 block -4.4
CCCC(=O)NC(c1ccc(N(C)C)cc1)c1ccc2cccnc2c1O (stereo unspecified)	none
CC(C)Oc1ccc(CSC(=N)N)cc1	none
CCN(CC)CC(=O)Nc1ccc2c(c1)Nc1ccccc1CC2	Kir21 block -5.6
Cc1cc(N2CCOCC2)nc2ccc(NC(=O)CCC(=O)N3CCN(c4ccc(F)cc4)CC3)cc12	none
CCN1CCN(Cc2c(C)[nH]c3ccc(OC)cc3c2=O)CC1	TRPC4 PAM 15
CCOC(=O)CSc1nnc(-c2ccco2)n1-c1ccccc1	none
C=CCn1c(CCNC(=O)c2ccco2)nc2ccccc21	TRPC4 agonist 168
Cc1ccc(NC(=O)Nc2cccc([N+](=O)[O-])c2)nc1	TRPC4 PAM 19
CN(C)CCCN(C(=O)c1ccc(S(=O)(=O)N(C)Cc2ccccc2)cc1)c1nc2cc3c(cc2s1)OCO3	TRPC4 agonist 48
O=C(NCCCn1ccnc1)c1ccc(Cl)cc1[N+](=O)[O-]	none
O=C(c1ccc(Cl)cc1)C1CCCN(Cc2cccn2-c2ccccn2)C1 (stereo unspecified)	none
Cc1ccc2c(c1)N(C(=O)CCC(=O)NCc1cccc(Cl)c1)CC(C)O2 (stereo unspecified)	TRPC4 block -7
CC(NCc1cccc(OCc2ccccc2)c1)C(O)c1ccccc1 (stereo unspecified)	Kir21 block -10.5
Clc1ccc2c(c1)CCc1cccnc1C2=C1CCNCC1	TRPC6 inh -6
O=C(NC1CCN(Cc2ccccc2)CC1)c1cccc(OC(F)F)c1	none
COc1ccc(OC)c(NC(=O)COC(=O)Cc2ccc(-c3ccccc3)cc2)c1	TRPC4 PAM 21
CCCN(CCC)CCCNS(=O)(=O)c1cc(Br)cc2c1N(C(C)=O)CC2	TRPC4 agonist 62
CCCn1c(N2CCN(C(=O)/C=C/C(=O)O)CC2)nc2ccccc21	TRPC4 agonist 57
COc1ccc(-n2nc(C(=O)NCC(=O)N(C)Cc3ccccc3)c3ccccc3c2=O)c(OC)c1	none
CCOC(=O)N1CCC(N2CCN(Cc3ccc(F)c(F)c3)C(CCO)C2)CC1 (stereo unspecified)	none
N=c1n(CCN2CCCCC2)c2ccccc2n1CC(O)c1ccc(Cl)c(Cl)c1 (stereo unspecified)	Kir21 block -8.6
Cc1ccc(/C=C/C(=O)c2ccccc(=O)c2O)cc1C	none
Cc1oc(-c2ccccc2Cl)nc1CSCC(=O)NC1CCCC1	Kir21 block -4.7
Cc1ccc(-n2c(SCC(=O)Nc3cccc(S(=O)(=O)NC4=NCCCCC4)c3)nc3ccccc3c2=O)cc1	TRPC4 agonist 72
CN(C)CCn1c(=S)[nH]c2ccccc2c1=O	TRPC4 PAM 11

Source: PubChem
